Test results taken from the M2OR odorant receptor database.

Key:
Details in all cases: stereoisomer not certain
[1] = biological target: T1, UniProt Q8VH21
T1 sequence (whole entry): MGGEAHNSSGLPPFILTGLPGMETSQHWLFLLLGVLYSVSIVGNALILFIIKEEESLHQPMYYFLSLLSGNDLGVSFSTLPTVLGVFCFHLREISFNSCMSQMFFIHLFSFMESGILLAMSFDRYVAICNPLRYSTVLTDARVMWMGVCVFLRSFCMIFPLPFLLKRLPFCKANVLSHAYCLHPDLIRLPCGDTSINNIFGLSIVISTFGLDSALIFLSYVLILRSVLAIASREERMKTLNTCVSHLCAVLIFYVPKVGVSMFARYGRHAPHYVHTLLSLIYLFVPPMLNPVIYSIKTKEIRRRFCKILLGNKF
Summary of the method: (§1)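 Assay methods differ from source to source, frequently being transient luciferase assays in mammalian cell lines. For each receptor–molecule pair, the label responsive (active) applies when the original authors judged the measured signal statistically different from baseline, and non-responsive (inactive) applies otherwise.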

[2] = biological target: T2, UniProt Q924H8
T2 sequence (whole entry): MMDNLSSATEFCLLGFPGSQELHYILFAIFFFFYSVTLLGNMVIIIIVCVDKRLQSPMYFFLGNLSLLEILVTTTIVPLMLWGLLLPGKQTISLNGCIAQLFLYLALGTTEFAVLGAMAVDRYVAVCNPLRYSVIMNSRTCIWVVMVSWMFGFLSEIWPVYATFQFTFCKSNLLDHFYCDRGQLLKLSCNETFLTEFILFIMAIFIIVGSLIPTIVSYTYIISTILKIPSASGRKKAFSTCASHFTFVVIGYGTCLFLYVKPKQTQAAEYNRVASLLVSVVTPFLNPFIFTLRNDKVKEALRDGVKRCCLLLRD
Summary of the method: as §1

[3] = biological target: T3, UniProt Q920P1
T3 sequence (whole entry): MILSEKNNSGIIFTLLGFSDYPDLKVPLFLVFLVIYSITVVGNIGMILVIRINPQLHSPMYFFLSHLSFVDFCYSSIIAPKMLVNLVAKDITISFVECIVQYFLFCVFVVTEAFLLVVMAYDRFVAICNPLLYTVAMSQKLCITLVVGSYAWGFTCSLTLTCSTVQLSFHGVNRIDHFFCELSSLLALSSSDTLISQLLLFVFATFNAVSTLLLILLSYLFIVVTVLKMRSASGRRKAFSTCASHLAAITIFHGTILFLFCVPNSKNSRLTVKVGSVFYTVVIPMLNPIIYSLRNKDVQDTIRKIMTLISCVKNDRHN
Summary of the method: as §1

[4] = biological target: T4, UniProt Q920P2
T4 sequence (whole entry): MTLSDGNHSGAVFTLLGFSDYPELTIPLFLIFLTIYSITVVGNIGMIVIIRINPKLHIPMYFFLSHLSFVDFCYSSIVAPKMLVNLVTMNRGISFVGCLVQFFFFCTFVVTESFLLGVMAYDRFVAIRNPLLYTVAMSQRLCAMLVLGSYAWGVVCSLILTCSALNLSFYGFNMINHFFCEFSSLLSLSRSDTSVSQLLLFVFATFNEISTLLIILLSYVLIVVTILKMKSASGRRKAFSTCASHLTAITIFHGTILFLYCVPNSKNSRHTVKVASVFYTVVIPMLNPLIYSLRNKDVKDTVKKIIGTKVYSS
Summary of the method: as §1

[5] = biological target: T5, UniProt Q9EPN9
T5 sequence (whole entry): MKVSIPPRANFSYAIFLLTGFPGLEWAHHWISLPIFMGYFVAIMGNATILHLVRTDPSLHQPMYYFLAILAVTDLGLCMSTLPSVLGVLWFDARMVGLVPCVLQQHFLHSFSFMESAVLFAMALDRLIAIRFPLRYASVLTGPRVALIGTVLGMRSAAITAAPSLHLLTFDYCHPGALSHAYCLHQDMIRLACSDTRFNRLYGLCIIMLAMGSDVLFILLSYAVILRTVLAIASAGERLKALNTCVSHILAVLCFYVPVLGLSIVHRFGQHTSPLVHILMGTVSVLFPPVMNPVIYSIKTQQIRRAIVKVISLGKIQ
Summary of the method: as §1

[6] = biological target: UniProt Q9R0K2
Summary of the method: as §1

[7] = biological target: T6, UniProt Q9WU86
T6 sequence (whole entry): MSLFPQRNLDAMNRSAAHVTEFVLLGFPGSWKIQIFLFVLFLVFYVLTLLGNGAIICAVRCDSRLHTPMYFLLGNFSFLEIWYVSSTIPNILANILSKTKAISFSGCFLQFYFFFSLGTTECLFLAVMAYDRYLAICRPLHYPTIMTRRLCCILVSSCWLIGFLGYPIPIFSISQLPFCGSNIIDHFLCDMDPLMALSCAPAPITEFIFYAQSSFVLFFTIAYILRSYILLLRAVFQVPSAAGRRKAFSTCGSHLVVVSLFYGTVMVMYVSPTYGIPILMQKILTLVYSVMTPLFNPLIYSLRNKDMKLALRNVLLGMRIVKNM
Summary of the method: as §1

[8] = biological target: UniProt Q9WVD9
Summary of the method: as §1

[9] = biological target: T7, UniProt Q9WVN5
T7 sequence (whole entry): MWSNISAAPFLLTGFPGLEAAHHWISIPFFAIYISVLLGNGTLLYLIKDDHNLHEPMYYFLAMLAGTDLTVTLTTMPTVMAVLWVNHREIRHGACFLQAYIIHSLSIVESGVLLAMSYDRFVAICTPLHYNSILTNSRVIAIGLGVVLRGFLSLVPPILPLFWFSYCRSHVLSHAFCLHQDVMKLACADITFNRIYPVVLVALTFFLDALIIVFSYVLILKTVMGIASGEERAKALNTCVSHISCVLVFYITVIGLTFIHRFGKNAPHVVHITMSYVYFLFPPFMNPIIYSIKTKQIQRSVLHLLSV
Summary of the method: as §1

[10] = biological target: UniProt Q924X8
Summary of the method: as §1

[11] = biological target: UniProt Q99NH4
Summary of the method: as §1

[12] = biological target: UniProt Q9WU94
Summary of the method: as §1

[13] = biological target: UniProt Q9WVD7
Summary of the method: as §1

Chain of UniProt Q9R0K2 (Q9R0K2 as listed by the source): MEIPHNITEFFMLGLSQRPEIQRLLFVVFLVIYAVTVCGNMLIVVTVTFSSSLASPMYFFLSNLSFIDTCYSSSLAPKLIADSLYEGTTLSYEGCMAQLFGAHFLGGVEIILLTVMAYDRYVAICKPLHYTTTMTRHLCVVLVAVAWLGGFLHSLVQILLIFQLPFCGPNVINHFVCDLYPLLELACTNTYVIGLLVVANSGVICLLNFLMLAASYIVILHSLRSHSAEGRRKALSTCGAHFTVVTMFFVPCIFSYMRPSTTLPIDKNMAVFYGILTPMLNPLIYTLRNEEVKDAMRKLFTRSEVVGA
Chain of UniProt Q9WVD9 (Q9WVD9 as listed by the source): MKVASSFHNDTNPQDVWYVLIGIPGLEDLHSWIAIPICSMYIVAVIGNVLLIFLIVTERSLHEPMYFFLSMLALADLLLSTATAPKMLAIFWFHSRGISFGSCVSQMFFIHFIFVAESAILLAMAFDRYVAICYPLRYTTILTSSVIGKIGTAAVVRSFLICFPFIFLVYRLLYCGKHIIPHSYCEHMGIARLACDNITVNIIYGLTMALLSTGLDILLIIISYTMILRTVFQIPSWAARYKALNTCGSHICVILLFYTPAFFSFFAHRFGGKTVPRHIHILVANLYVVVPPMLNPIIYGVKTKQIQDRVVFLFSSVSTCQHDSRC
Chain of UniProt Q99NH4 (Q99NH4 as listed by the source): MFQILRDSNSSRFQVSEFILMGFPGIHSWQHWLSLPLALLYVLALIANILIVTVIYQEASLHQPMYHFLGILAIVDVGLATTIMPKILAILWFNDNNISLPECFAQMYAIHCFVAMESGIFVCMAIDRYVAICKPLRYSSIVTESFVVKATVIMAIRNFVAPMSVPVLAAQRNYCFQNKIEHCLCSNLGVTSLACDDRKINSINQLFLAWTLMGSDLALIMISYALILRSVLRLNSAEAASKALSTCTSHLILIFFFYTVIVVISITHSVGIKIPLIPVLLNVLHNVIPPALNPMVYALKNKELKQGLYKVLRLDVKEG
Chain of UniProt Q9WVD7 (Q9WVD7 as listed by the source): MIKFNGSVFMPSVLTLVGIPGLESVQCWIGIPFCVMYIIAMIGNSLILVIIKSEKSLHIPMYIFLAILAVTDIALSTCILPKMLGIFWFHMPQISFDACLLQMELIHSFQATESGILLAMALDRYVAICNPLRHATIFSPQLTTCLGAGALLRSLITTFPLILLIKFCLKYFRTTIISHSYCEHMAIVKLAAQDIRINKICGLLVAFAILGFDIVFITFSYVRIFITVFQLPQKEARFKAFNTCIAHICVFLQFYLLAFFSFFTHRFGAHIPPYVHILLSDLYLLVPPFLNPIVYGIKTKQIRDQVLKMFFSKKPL
Chain of UniProt Q9WU94 (Q9WU94 as listed by the source): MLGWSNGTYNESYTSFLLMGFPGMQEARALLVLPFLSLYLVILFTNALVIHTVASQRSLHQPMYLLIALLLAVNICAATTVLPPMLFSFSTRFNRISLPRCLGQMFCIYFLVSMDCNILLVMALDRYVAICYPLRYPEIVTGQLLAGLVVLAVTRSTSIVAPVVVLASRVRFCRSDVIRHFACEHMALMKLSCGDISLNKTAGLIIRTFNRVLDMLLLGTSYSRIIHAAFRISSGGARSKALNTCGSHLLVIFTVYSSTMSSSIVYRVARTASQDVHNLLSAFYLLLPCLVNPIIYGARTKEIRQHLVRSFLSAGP
Chain of UniProt Q924X8 (Q924X8 as listed by the source): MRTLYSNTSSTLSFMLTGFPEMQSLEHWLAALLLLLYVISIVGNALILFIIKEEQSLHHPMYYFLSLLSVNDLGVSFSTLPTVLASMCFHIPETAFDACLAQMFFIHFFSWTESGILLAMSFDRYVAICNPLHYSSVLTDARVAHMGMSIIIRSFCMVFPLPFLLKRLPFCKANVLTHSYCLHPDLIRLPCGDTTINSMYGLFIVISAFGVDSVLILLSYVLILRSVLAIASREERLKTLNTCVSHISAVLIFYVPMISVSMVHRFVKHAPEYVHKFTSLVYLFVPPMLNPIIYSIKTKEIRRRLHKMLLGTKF

With CC(C=O)Cc1ccc2c(c1)OCO2 (stereo unspecified) the “odorant receptor agonist call” value [1] was “inactive” and the “odorant receptor agonist call” value [2] was “inactive”.
O=CC=Cc1ccccc1 was tested, and the “odorant receptor agonist call” value [1] was “inactive” and the “odorant receptor agonist call” value [2] was “inactive”.
For C=CCc1ccccc1, the “odorant receptor agonist call” value [3] was “inactive”, the “odorant receptor agonist call” value [4] was “inactive” and the “odorant receptor agonist call” value [5] was “inactive”. The “odorant receptor agonist call” value [6] was “inactive”, the “odorant receptor agonist call” value [7] was “active” and the “odorant receptor agonist call” value [8] was “inactive”. The “odorant receptor agonist call” value [9] was “inactive”.
For O=C(O)CCCCCCCBr, the “odorant receptor agonist call” value [10] was “active”, the “odorant receptor agonist call” value [11] was “active” and the “odorant receptor agonist call” value [12] was “inactive”. The “odorant receptor agonist call” value [13] was “active”.
In the case of O=Cc1ccc2c(c1)OCO2, the “odorant receptor agonist call” value [1] is reported as “inactive”, the “odorant receptor agonist call” value [3] is reported as “inactive” and the “odorant receptor agonist call” value [4] is reported as “inactive”. The “odorant receptor agonist call” value [2] was “inactive”.
In the case of O=c1cc(O)c2ccccc2o1, the “odorant receptor agonist call” value [1] is reported as “inactive”, the “odorant receptor agonist call” value [2] is reported as “inactive” and the “odorant receptor agonist call” value [5] is reported as “inactive”. The “odorant receptor agonist call” value [6] was “inactive”, the “odorant receptor agonist call” value [7] was “inactive” and the “odorant receptor agonist call” value [8] was “inactive”. The “odorant receptor agonist call” value [9] was “inactive”.
OCc1ccc2c(c1)OCO2 was tested, and the “odorant receptor agonist call” value [1] was “inactive” and the “odorant receptor agonist call” value [2] was “inactive”.
With c1ccncc1 the “odorant receptor agonist call” value [3] was “inactive” and the “odorant receptor agonist call” value [4] was “inactive”.
In the case of O=Cc1ccccc1, the “odorant receptor agonist call” value [1] is reported as “active” and the “odorant receptor agonist call” value [2] is reported as “inactive”.
In the case of CCCCCCC(Br)C(=O)O (stereo unspecified), the “odorant receptor agonist call” value [1] is reported as “inactive” and the “odorant receptor agonist call” value [2] is reported as “inactive”.
For CCCCC(Br)C(=O)O (stereo unspecified), the “odorant receptor agonist call” value [1] was “inactive”, the “odorant receptor agonist call” value [2] was “inactive” and the “odorant receptor agonist call” value [11] was “active”.
In the case of C=CCc1ccc2c(c1)OCO2, the “odorant receptor agonist call” value [3] is reported as “inactive” and the “odorant receptor agonist call” value [4] is reported as “inactive”.
For CCC1CCC(=O)O1 (stereo unspecified), the “odorant receptor agonist call” value [5] was “inactive”, the “odorant receptor agonist call” value [6] was “inactive” and the “odorant receptor agonist call” value [7] was “inactive”. The “odorant receptor agonist call” value [8] was “inactive” and the “odorant receptor agonist call” value [9] was “inactive”.
Cc1ccc(OC(=O)Cc2ccccc2)cc1 was tested, and the “odorant receptor agonist call” value [1] was “inactive” and the “odorant receptor agonist call” value [2] was “inactive”.
COc1ccc(C=O)cc1 was tested, and the “odorant receptor agonist call” value [1] was “inactive” and the “odorant receptor agonist call” value [2] was “inactive”.
In the case of C=C(C)C1CC=C(C=O)CC1 (stereo unspecified), the “odorant receptor agonist call” value [1] is reported as “inactive” and the “odorant receptor agonist call” value [2] is reported as “inactive”.
With CSSC the “odorant receptor agonist call” value [1] was “inactive” and the “odorant receptor agonist call” value [2] was “inactive”.
For Oc1ccccc1Br, the “odorant receptor agonist call” value [1] was “inactive” and the “odorant receptor agonist call” value [2] was “inactive”.
In the case of C=CCOC(=O)Cc1ccccc1, the “odorant receptor agonist call” value [1] is reported as “inactive”, the “odorant receptor agonist call” value [2] is reported as “inactive” and the “odorant receptor agonist call” value [5] is reported as “active”. For the same compound, the “odorant receptor agonist call” value [6] was “active”, the “odorant receptor agonist call” value [7] was “inactive” and the “odorant receptor agonist call” value [8] was “inactive”. The “odorant receptor agonist call” value [9] was “active”.
